{"source": "ChEMBL document CHEMBL5712894", "about": "“Regulation of angiotensin II actions by enhancers and super-enhancers in vascular smooth muscle cells” (Nat Commun, 2017)", "key": {"Rattus norvegicus [1]": {"organism": "Rattus norvegicus", "experiment": "Downregulation of Foxp1 gene expression in rat aorta pretreated with compound at 500 nM followed by AngII addition measured by ChIP assay", "format": "functional, tissue-based"}, "VSMC [2]": {"tested_on": "VSMC", "experiment": "Downregulation of Fst gene expression in human VSMC cells pretreated with compound at 250 to 500 nM followed by AngII addition measured by RT-qPCR analysis", "format": "functional, cell-based", "details": "dose 250-500 nM"}, "Mus musculus [3]": {"tested_on": "Mus musculus", "experiment": "Antihypersensitivity in 1 ug/kg/min AngII infused C57BL/6 mouse assessed as reduction in systolic blood pressure at 50 mg/kg, ip for 4 weeks", "format": "functional, organism-based", "summary_of_the_method": "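Male C57BL/6 mice infused with AngII via subcutaneous osmotic minipump (1.0 μg kg−1 min−1, 28 days); 50 mg kg−1 ip once daily starting 2 days post-implantation, vehicle DMSO. Systolic pressure by tail cuff during week 4. n = 7–8 mice/group, mean + SEM, one-way ANOVA with Tukey.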"}, "VSMC [4]": {"tested_on": "VSMC", "experiment": "Downregulation of Tgif1 gene expression in human VSMC cells pretreated with compound at 250 to 500 nM followed by AngII addition measured by RT-qPCR analysis", "format": "functional, cell-based", "details": "dose 250-500 nM"}, "Rattus norvegicus [5]": {"organism": "Rattus norvegicus", "experiment": "Downregulation of ESM1 gene expression in rat aorta pretreated with compound at 500 nM followed by AngII addition measured by ChIP assay", "format": "functional, tissue-based"}, "Rattus norvegicus [6]": {"organism": "Rattus norvegicus", "experiment": "Downregulation of Spry2 gene expression in rat aorta pretreated with compound at 500 nM followed by AngII addition measured by ChIP assay", "format": "functional, tissue-based"}, "VSMC [7]": {"tested_on": "VSMC", "experiment": "Downregulation of ESM1 gene expression in human VSMC cells pretreated with compound at 250 to 500 nM followed by AngII addition measured by RT-qPCR analysis", "format": "functional, cell-based", "details": "dose 250-500 nM"}, "Mus musculus [8]": {"tested_on": "Mus musculus", "experiment": "Antihypersensitivity in 1 ug/kg/min AngII infused C57BL/6 mouse assessed as reduction in medial hypertrophy at 50 mg/kg, ip for 4 weeks by F4/80 staining analysis", "format": "functional, organism-based", "summary_of_the_method": "(§1)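 Male C57BL/6 mice with subcutaneous osmotic minipumps delivering AngII (1.0 μg kg−1 min−1, 28 days); from 2 days post-implantation, 50 mg kg−1 ip once daily (vehicle DMSO). Aortas formalin-fixed, paraffin 5 µm sections. H&E sections quantified for wall thickness; F4/80 IHC (DAB) quantified as reciprocal brown intensity excluding adventitia. Mean + SEM, one-way ANOVA with Tukey.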"}, "VSMC [9]": {"tested_on": "VSMC", "experiment": "Downregulation of Fgf2 gene expression in human VSMC cells pretreated with compound at 250 to 500 nM followed by AngII addition measured by RT-qPCR analysis", "format": "functional, cell-based", "details": "dose 250-500 nM"}, "Rattus norvegicus [10]": {"organism": "Rattus norvegicus", "experiment": "Downregulation of Fgf2 gene expression in rat aorta pretreated with compound at 500 nM followed by AngII addition measured by ChIP assay", "format": "functional, tissue-based"}, "VSMC [11]": {"tested_on": "VSMC", "experiment": "Downregulation of Spry2 gene expression in human VSMC cells pretreated with compound at 250 to 500 nM followed by AngII addition measured by RT-qPCR analysis", "format": "functional, cell-based", "details": "dose 250-500 nM"}, "[12]": {"experiment": "Binding affinity of BRD2 (unknown origin) assessed as dissociation constant", "set-up": "species or system Homo sapiens"}, "Rattus norvegicus [13]": {"organism": "Rattus norvegicus", "experiment": "Downregulation of fst gene expression in rat aorta pretreated with compound at 500 nM followed by AngII addition measured by ChIP assay", "format": "functional, tissue-based"}, "VSMC [14]": {"tested_on": "VSMC", "experiment": "Downregulation of Flt gene expression in human VSMC cells pretreated with compound at 250 to 500 nM followed by AngII addition measured by RT-qPCR analysis", "format": "functional, cell-based", "details": "dose 250-500 nM"}, "Mus musculus [15]": {"tested_on": "Mus musculus", "experiment": "Antihypersensitivity in 1 ug/kg/min AngII infused C57BL/6 mouse assessed as reduction in inflammation at 50 mg/kg, ip for 4 weeks by F4/80 staining analysis", "format": "functional, organism-based", "summary_of_the_method": "as §1"}, "VSMC [16]": {"tested_on": "VSMC", "experiment": "Downregulation of Foxp1 gene expression in human VSMC cells pretreated with compound at 250 to 500 nM followed by AngII addition measured by RT-qPCR analysis", "format": "functional, cell-based", "details": "dose 250-500 nM"}, "Rattus norvegicus [17]": {"organism": "Rattus norvegicus", "experiment": "Downregulation of Tgif1 gene expression in rat aorta pretreated with compound at 500 nM followed by AngII addition measured by ChIP assay", "format": "functional, tissue-based"}, "VSMC [18]": {"tested_on": "VSMC", "experiment": "Downregulation of Egr2 gene expression in human VSMC cells pretreated with compound at 250 to 500 nM followed by AngII addition measured by RT-qPCR analysis", "format": "functional, cell-based", "details": "dose 250-500 nM"}}, "note": "Calls of active or inactive are those of the source. The rule behind the calls is not given here.", "data": [{"smiles": "Cc1sc2c(c1C)C(c1ccc(Cl)cc1)=N[C@@H](CC(=O)OC(C)(C)C)c1nnc(C)n1-2", "values": [{"measurement": "Activity", "setting": "Rattus norvegicus [1]", "value": "Active"}, {"measurement": "Activity", "setting": "VSMC [2]", "value": "Active"}, {"measurement": "Activity", "setting": "Mus musculus [3]", "value": "Active"}, {"measurement": "Activity", "setting": "VSMC [4]", "value": "Active"}, {"measurement": "Activity", "setting": "Rattus norvegicus [5]", "value": "Active"}, {"measurement": "Activity", "setting": "Rattus norvegicus [6]", "value": "Active"}, {"measurement": "Activity", "setting": "VSMC [7]", "value": "Active"}, {"measurement": "Activity", "setting": "Mus musculus [8]", "value": "Active"}, {"measurement": "Activity", "setting": "VSMC [9]", "value": "Active"}, {"measurement": "Activity", "setting": "Rattus norvegicus [10]", "value": "Active"}, {"measurement": "Activity", "setting": "VSMC [11]", "value": "Active"}, {"measurement": "Kd", "setting": "[12]", "value": "~128", "unit": "nM"}, {"measurement": "Activity", "setting": "Rattus norvegicus [13]", "value": "Active"}, {"measurement": "Activity", "setting": "VSMC [14]", "value": "Active"}, {"measurement": "Activity", "setting": "Mus musculus [15]", "value": "Active"}, {"measurement": "Activity", "setting": "VSMC [16]", "value": "Active"}, {"measurement": "Activity", "setting": "Rattus norvegicus [17]", "value": "Active"}, {"measurement": "Activity", "setting": "VSMC [18]", "value": "Active"}]}]}
